Experimental data taken from ChEMBL document CHEMBL3244105, “Antiparasitic agents. 3. Synthesis and anthelmintic activities of novel 2-pyridinyl-5-isothiocyanatobenzimidazoles” (1979).
Activity calls are given as the source filed them. The calls are words filed in the database; no cut-off is given here.

Columns and labels:
[1] = tested on: Heligmosomoides polygyrus; experiment: Nematocidal activity against Nematospiroides dubius infected in CF1 mouse assessed as clearance of worm burden at 0.2% dosed through diet for 4 days dosed 16 days post infection by press-plate technique; assay type: functional
Summary of the method: (§1)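 Primary oral mouse screen. Compound was given mixed in the diet. Tapeworm (taeniacidal) and N. dubius nematode activity were each scored as percent clearance of worms.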

Rodentolepis nana [2] = experiment: Anthelmintic activity against Hymenolepis nana infected in CF1 mouse assessed as clearance of worm burden assessed as clearance of worm burden at 0.2% dosed through diet for 4 days dosed 16 days post infection by press-plate technique; assay type: functional; summary of the method: as §1
[3] = tested on: gastrointestinal nematodes (Ovis aries); experiment: Anthelmintic activity against gastrointestinal nematodes infected in sheep assessed as reduction of fecal egg count at 50 mg/kg, po measured up to 7 days relative to control; design: scale not given: the % may be the effect or the level left
[4] = tested on: gastrointestinal nematodes (Ovis aries); experiment: Anthelmintic activity against gastrointestinal nematodes infected in sheep assessed as reduction of fecal egg count at 25 mg/kg, po measured up to 7 days relative to control; design: scale not given: the % may be the effect or the level left
[5] = tested on: gastrointestinal nematodes (Ovis aries); experiment: Anthelmintic activity against gastrointestinal nematodes infected in sheep assessed as reduction of fecal egg count at 200 mg/kg, po measured up to 7 days relative to control; design: scale not given: the % may be the effect or the level left
[6] = tested on: Heligmosomoides polygyrus; experiment: Nematocidal activity against Nematospiroides dubius infected in CF1 mouse assessed as clearance of worm burden at 0.03% dosed through diet for 4 days dosed 16 days post infection by press-plate technique; assay type: functional, organism-based; summary of the method: as §1
Rodentolepis nana [7] = experiment: Anthelmintic activity against Hymenolepis nana infected in CF1 mouse assessed as clearance of worm burden at 0.03% dosed through diet for 4 days dosed 16 days post infection by press-plate technique; assay type: functional, organism-based; summary of the method: as §1
Taenia pisiformis = experiment: Anthelmintic activity against Taenia pisiformis infected in dog assessed as reduction of fecal egg count; assay type: functional, organism-based
Moniezia = experiment: Anthelmintic activity against Moniezia sp. infected in sheep assessed as reduction of fecal egg count; assay type: functional
[8] = tested on: gastrointestinal nematodes (Ovis aries); experiment: Anthelmintic activity against gastrointestinal nematodes infected in sheep assessed as reduction of fecal egg count at 43 mg/kg, po measured up to 7 days relative to control; design: scale not given: the % may be the effect or the level left

SMILES	Activity [1]	Activity (Rodentolepis nana [2])	Activity [3]	also measured
S=C=Nc1ccc2[nH]c(-c3ccccc3)nc2c1	inactive	100%	0%	–
Cn1c(-c2cccc[n+]2C)nc2cc(N=C=S)ccc21.[I-]	inactive	0%	–	–
S=C=Nc1ccc2[nH]c(-c3ccccn3)nc2c1 [listing 1 of 2 here]	–	100%	100%	Activity [4]: 11%; Activity [5]: 100%
S=C=Nc1cccc2[nH]c(-c3ccccn3)nc12	inactive	25%	83%	–
Cc1ccc(S(=O)(=O)O)cc1.S=C=Nc1ccc2[nH]c(-c3ccccn3)nc2c1	–	100%	0%	–
S=C=Nc1ccnc(-c2nc3ccccc3[nH]2)c1	inactive	50%	0%	–
S=C=Nc1ccc2[nH]c(-c3cccnc3)nc2c1	inactive	100%	–	Activity [5]: 71%
COc1ccnc(-c2nc3cc(N=C=S)ccc3[nH]2)c1	inactive	75%	0%	–
CCCCc1ccc2[nH]c(NC(=O)OC)nc2c1	–	–	–	Activity [6]: Active; Activity (Rodentolepis nana [7]): Active
S=C=Nc1ccc2[nH]c(-c3cscn3)nc2c1	90%	100%	–	–
Cl.S=C=Nc1ccc2[nH]c(-c3ccccn3)nc2c1	–	75%	95%	–
S=C=Nc1ccc2[nH]c(-c3ccncc3)nc2c1	inactive	0%	0%	–
S=C=Nc1ccnc(-c2nc3cc(N=C=S)ccc3[nH]2)c1	inactive	0%	0%	–
c1ccc(-c2nc3ccccc3[nH]2)nc1	inactive	0%	28%	–
S=C=Nc1cc2nc(-c3ccccn3)[nH]c2cc1Cl	inactive	50%	15%	–
S=C=Nc1ccc2[nH]c(-c3ccccn3)nc2c1 [listing 2 of 2 here]	inactive	–	–	Activity (Taenia pisiformis): inactive; Activity (Moniezia): inactive
Cc1cccc(-c2nc3cc(N=C=S)ccc3[nH]2)n1	inactive	75%	52%	–
S=C=Nc1ccc2[nH]c(-c3cc(Cl)ccn3)nc2c1	inactive	75%	0%	–
c1ccc(-c2nc3ccccc3[nH]2)cc1	inactive	25%	17%	–
Cc1ccnc(-c2nc3cc(N=C=S)ccc3[nH]2)c1	inactive	25%	0%	–
[O-][n+]1ccccc1-c1nc2cc(N=C=S)ccc2[nH]1	inactive	100%	–	Activity [8]: 9%
